{
  "source": "ChEMBL document CHEMBL4052792",
  "about": "“3-Hydroxykynurenine, a Tryptophan Metabolite Generated during the Infection, Is Active Against Trypanosoma cruzi” (ACS Med Chem Lett, 2017)",
  "key": {"Trypanosoma cruzi [1]": {"system": "Trypanosoma cruzi", "experiment": "Trypanocidal activity against Trypanosoma cruzi Tulahuen trypomastigotes infected in mouse whole blood assessed as increase in parasite death at 0.2 uM by trypan blue assay", "format": "functional", "details": "TDE = time-dependent effect"}, "Trypanosoma cruzi [2]": {"system": "Trypanosoma cruzi", "experiment": "Trypanocidal activity against Trypanosoma cruzi Tulahuen trypomastigotes assessed as reduction in parasites after 24 to 48 hrs by trypan blue assay", "format": "functional", "procedure,_shortened": "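Bloodstream trypomastigotes were incubated at 37 °C in culture medium alone or with increasing doses for 24, 48 and 72 h. Parasite death was scored as percentage by trypan blue exclusion. Results are means ± SD of three independent experiments.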"}, "Trypanosoma cruzi [3]": {"system": "Trypanosoma cruzi", "experiment": "Trypanocidal activity against Trypanosoma cruzi Tulahuen trypomastigotes infected in mouse whole blood assessed as viable trypomastigote cells at 20 uM after 96 hrs by trypan blue assay relative to control", "format": "functional", "procedure,_shortened": "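Trypomastigotes were exposed to 20 μM in 100% whole blood at 37 °C. Viable parasites were counted after 24, 48, 72 and 96 h. Results are means ± SD of three independent experiments.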"}, "Trypanosoma cruzi [4]": {"system": "Trypanosoma cruzi", "experiment": "Induction of mitochondrial membrane depolarization in Trypanosoma cruzi Tulahuen trypomastigotes at 0.2 uM after 24 hrs by Rh123/propidium iodide staining-based flow cytometric analysis (reference value: 3.25 +/- 1.66%)", "format": "functional", "procedure,_shortened": "(§1)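 Trypomastigotes were treated with 3-HK for 24 h at 37 °C, then incubated with PI plus Rh123. Rh123 fluorescence was read by flow cytometry in PI-negative (live) parasites. The depolarized fraction was taken as the low-fluorescence M2 population. Index of variation = (treated median − control median)/control median. Three experiments were run.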"}, "Trypanosoma cruzi [5]": {"system": "Trypanosoma cruzi", "experiment": "Induction of mitochondrial membrane potential reduction in Trypanosoma cruzi Tulahuen trypomastigotes up to 4000 uM after 24 hrs by Rh123/propidium iodide staining-based flow cytometric analysis (reference value: 3.25 +/- 1.66%)", "format": "functional", "parameters": "scale not given: the % may be the effect or the level left", "procedure,_shortened": "as §1"}, "Trypanosoma cruzi [6]": {"system": "Trypanosoma cruzi", "experiment": "Trypanocidal activity against Trypanosoma cruzi Tulahuen amastigotes infected in BALB/C mouse bone marrow derived macrophages assessed as decrease in parasite infected macrophages at 200 uM after 72 hrs by immunofluorescence assay", "format": "functional", "procedure,_shortened": "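Macrophages were infected with trypomastigotes and treated with 3-HK for 24 h. Immunofluorescence counts were made at 72 h post-infection. Intracellular parasites per 200 cells were expressed relative to medium-treated cultures, and infected cells were counted among 200 macrophages. Data are means ± SD of four independent experiments.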"}, "Trypanosoma cruzi [7]": {"system": "Trypanosoma cruzi", "experiment": "(§2) Trypanocidal activity against Trypanosoma cruzi Tulahuen amastigotes infected in BALB/C mouse bone marrow derived macrophages assessed as parasite infected macrophages at 2 uM treated for 24 hrs followed by compound washout measured after 48 hrs by immunofluorescence assay (reference value: 26.84 +/- 7.81%)", "format": "functional"}, "Trypanosoma cruzi [8]": {"system": "Trypanosoma cruzi", "experiment": "as §2, with “at 20” for “at 2”", "format": "functional"}, "Trypanosoma cruzi [9]": {"system": "Trypanosoma cruzi", "experiment": "as §2, with “at 200” for “at 2”", "format": "functional"}, "Trypanosoma cruzi [10]": {"system": "Trypanosoma cruzi", "experiment": "as §2, with “at 400” for “at 2”", "format": "functional"}, "Trypanosoma cruzi [11]": {"system": "Trypanosoma cruzi", "experiment": "as §2, with “at 1500” for “at 2”", "format": "functional"}, "Trypanosoma cruzi [12]": {"system": "Trypanosoma cruzi", "experiment": "as §2, with “at 1800” for “at 2”", "format": "functional"}, "Trypanosoma cruzi [13]": {"system": "Trypanosoma cruzi", "experiment": "Trypanocidal activity against Trypanosoma cruzi Tulahuen amastigotes infected in BALB/C mouse bone marrow derived macrophages assessed as endocytic index at 2 uM treated for 24 hrs followed by compound washout measured after 48 hrs by immunofluorescence assay (reference value: 213.66 +/- 58.79)", "format": "functional"}, "Trypanosoma cruzi [14]": {"system": "Trypanosoma cruzi", "experiment": "Trypanocidal activity against Trypanosoma cruzi Tulahuen amastigotes infected in BALB/C mouse bone marrow derived macrophages assessed as endocytic index at 400 uM treated for 24 hrs followed by compound washout measured after 48 hrs by immunofluorescence assay (reference value: 213.66 +/- 58.79)", "format": "functional"}, "Trypanosoma cruzi [15]": {"system": "Trypanosoma cruzi", "experiment": "Trypanocidal activity against Trypanosoma cruzi Tulahuen amastigotes infected in BALB/C mouse bone marrow derived macrophages assessed as endocytic index at 1800 uM treated for 24 hrs followed by compound washout measured after 48 hrs by immunofluorescence assay (reference value: 213.66 +/- 58.79)", "format": "functional"}, "Trypanosoma cruzi [16]": {"system": "Trypanosoma cruzi", "experiment": "Trypanostatic activity against Trypanosoma cruzi Tulahuen amastigotes infected in BALB/C mouse bone marrow derived macrophages assessed as formation of low electrodense structures in parasite cytoplasm at 20 uM after 24 hrs by transmission electron microscopic analysis", "format": "functional", "procedure,_shortened": "(§3)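 Bone marrow-derived macrophages were infected for 24 h, then exposed to 20 μM for 24 h or left untreated. Intracellular amastigote ultrastructure was examined by transmission electron microscopy, covering mitochondrion, nucleus, kinetoplast, flagellum, flagellar pocket, subpellicular microtubules and cytoplasmic structures.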"}, "Trypanosoma cruzi [17]": {"system": "Trypanosoma cruzi", "experiment": "Trypanostatic activity against Trypanosoma cruzi Tulahuen amastigotes infected in BALB/C mouse bone marrow derived macrophages assessed as kinetoplast structure disorganization at 20 uM after 24 hrs by transmission electron microscopic analysis", "format": "functional", "procedure,_shortened": "as §3"}, "Trypanosoma cruzi [18]": {"system": "Trypanosoma cruzi", "experiment": "Trypanostatic activity against Trypanosoma cruzi Tulahuen amastigotes infected in BALB/C mouse bone marrow derived macrophages assessed as effect in subpelicullar microtubules at 20 uM after 24 hrs by transmission electron microscopic analysis", "format": "functional", "procedure,_shortened": "as §3"}, "PBMC [19]": {"system": "PBMC", "experiment": "Cytotoxicity against human PBMC assessed as reduction in cell viability at 0.2 to 2000 uM after 24 hrs by trypan blue exclusion assay", "format": "cell-based", "procedure,_shortened": "(§4)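 Mammalian cells (human PBMC, Swan 71, Jurkat; bone marrow-derived macrophages; J774) were exposed to 3-HK at 0.2 to 2000 μM for 24 h. Viability was then scored by trypan blue exclusion.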"}, "Jurkat [20]": {"system": "Jurkat", "experiment": "Cytotoxicity against human Jurkat cells assessed as reduction in cell viability at 0.2 to 2000 uM after 24 hrs by trypan blue exclusion assay", "format": "cell-based", "procedure,_shortened": "as §4"}, "PBMC [21]": {"system": "PBMC", "experiment": "Cytotoxicity against human PBMC assessed as reduction in cell viability at 1200 to 2000 uM after 48 hrs by trypan blue exclusion assay", "format": "cell-based", "procedure,_shortened": "(§5)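 Human PBMC and Jurkat cells were treated for 48 h with a range of 3-HK concentrations or left untreated. Viable cells were counted under light microscopy by trypan blue exclusion. Data are means ± SD of four independent experiments.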"}, "Jurkat [22]": {"system": "Jurkat", "experiment": "Cytotoxicity against human Jurkat cells assessed as reduction in cell viability at 1200 to 2000 uM after 48 hrs by trypan blue exclusion assay", "format": "cell-based", "procedure,_shortened": "as §5"}, "[23]": {"experiment": "Induction of apoptosis in BALB/C mouse BMDM assessed as cells with hypodiploid DNA content at 1200 uM after 24 hrs by FITC/propidium iodide staining based flow cytometric analysis (reference value: 29.9%)", "format": "functional"}, "[24]": {"experiment": "Induction of apoptosis in BALB/C mouse BMDM assessed as cells with hypodiploid DNA content at 2000 uM after 24 hrs by FITC/propidium iodide staining based flow cytometric analysis (reference value: 29.9%)", "format": "functional"}, "Enterococcus faecalis": {"system": "Enterococcus faecalis", "experiment": "Antimicrobial activity against vancomycin-resistant Enterococcus faecalis NCTC12201 after 8 hrs", "format": "functional", "details": "NCTC12201, 8 h"}, "Trypanosoma cruzi [25]": {"system": "Trypanosoma cruzi", "experiment": "Trypanocidal activity against Trypanosoma cruzi Tulahuen amastigotes infected in BALB/C mouse bone marrow derived macrophages assessed as reduction in endocytic index at 0.2 uM after 72 hrs by immunofluorescence assay relative to control", "format": "functional"}, "Trypanosoma cruzi [26]": {"system": "Trypanosoma cruzi", "experiment": "Trypanocidal activity against Trypanosoma cruzi Tulahuen trypomastigotes in culture medium after 48 hrs by trypan blue assay"}},
  "note": "Calls of active or inactive are those of the source. No cut-off for these calls is given here.",
  "data": [
    {"smiles": "Nc1c(O)cccc1C(=O)C[C@H](N)C(=O)O", "values": [
      {"measurement": "Activity", "setting": "Trypanosoma cruzi [1]", "value": "Tde"},
      {"measurement": "IC50", "setting": "Trypanosoma cruzi [2]", "value": "200 to 1200", "unit": "µM"},
      {"measurement": "Activity", "setting": "Trypanosoma cruzi [3]", "value": 50, "unit": "%"},
      {"measurement": "Activity", "setting": "Trypanosoma cruzi [4]", "value": 3.88, "unit": "%"},
      {"measurement": "Activity", "setting": "Trypanosoma cruzi [5]", "value": "8 - 12%"},
      {"measurement": "Activity", "setting": "Trypanosoma cruzi [6]", "value": "Active"},
      {"measurement": "Activity", "setting": "Trypanosoma cruzi [7]", "value": 12.4, "unit": "%"},
      {"measurement": "Activity", "setting": "Trypanosoma cruzi [8]", "value": 8.63, "unit": "%"},
      {"measurement": "Activity", "setting": "Trypanosoma cruzi [9]", "value": 7.76, "unit": "%"},
      {"measurement": "Activity", "setting": "Trypanosoma cruzi [10]", "value": 14.66, "unit": "%"},
      {"measurement": "Activity", "setting": "Trypanosoma cruzi [11]", "value": 18.07, "unit": "%"},
      {"measurement": "Activity", "setting": "Trypanosoma cruzi [12]", "value": 14.32, "unit": "%"},
      {"measurement": "Activity", "setting": "Trypanosoma cruzi [13]", "value": 60.59},
      {"measurement": "Activity", "setting": "Trypanosoma cruzi [14]", "value": 89.81},
      {"measurement": "Activity", "setting": "Trypanosoma cruzi [15]", "value": 110.69},
      {"measurement": "Activity", "setting": "Trypanosoma cruzi [16]", "value": "Active"},
      {"measurement": "Activity", "setting": "Trypanosoma cruzi [17]", "value": "Active"},
      {"measurement": "Activity", "setting": "Trypanosoma cruzi [18]", "value": "inactive"},
      {"measurement": "Activity", "setting": "PBMC [19]", "value": "Non-Toxic"},
      {"measurement": "Activity", "setting": "Jurkat [20]", "value": "Non-Toxic"},
      {"measurement": "Activity", "setting": "PBMC [21]", "value": "Toxic"},
      {"measurement": "Activity", "setting": "Jurkat [22]", "value": "Toxic"},
      {"measurement": "Activity", "setting": "[23]", "value": 26.3, "unit": "%"},
      {"measurement": "Activity", "setting": "[24]", "value": 26.4, "unit": "%"},
      {"measurement": "IC50", "setting": "Enterococcus faecalis", "value": "30 to 137", "unit": "µM"},
      {"measurement": "inhibition at 0.2 µM", "setting": "Trypanosoma cruzi [25]", "value": 68, "unit": "%"},
      {"measurement": "IC50", "setting": "Trypanosoma cruzi [26]", "value": 200, "unit": "µM"}
    ]}
  ]
}
